Experiments:
[1] = target: T1, Cysteinyl leukotriene receptor 1 (Cavia porcellus) (UniProt Q2NNR5); assay: Dissociation constant (KB) […] was evaluated in vitro in isolated guinea pig tracheal strips
T1 sequence (whole entry): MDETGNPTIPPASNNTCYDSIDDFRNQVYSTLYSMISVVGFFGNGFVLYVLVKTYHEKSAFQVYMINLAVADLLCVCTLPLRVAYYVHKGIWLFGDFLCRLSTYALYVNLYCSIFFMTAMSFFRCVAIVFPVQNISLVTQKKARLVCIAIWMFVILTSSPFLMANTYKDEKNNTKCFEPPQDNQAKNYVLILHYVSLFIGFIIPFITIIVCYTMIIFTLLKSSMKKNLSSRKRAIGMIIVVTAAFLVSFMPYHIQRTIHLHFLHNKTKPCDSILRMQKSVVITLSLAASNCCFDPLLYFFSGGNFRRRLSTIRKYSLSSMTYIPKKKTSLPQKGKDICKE

Cavia porcellus [2] = assay: Compound (50 mg/kg, intraperitoneally) was tested in spontaneously breathing, conscious guinea pigs challenged with aerosolized LTD4 (60-min pretreatment); format: functional
Cavia porcellus [3] = species: Cavia porcellus; assay: Percent inhibition of the leukotriene D4 (LTD4)-induced contraction of guinea pig tracheal spirals at 1 uM concentration; format: functional; settings: Trachea
How it was run: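 Guinea pig tracheal spirals were split into paired sections in 10 mL baths of modified Krebs at 37 °C, gassed with 95% O₂/5% CO₂, under 2 g resting tension. After 60 min equilibration (washes every 15 min), reproducible contractions to 8 nM LTD₄ or 8 nM LTE₄ were obtained. Compound was added for 10 min, then agonist challenge repeated; percent inhibition is relative to the vehicle-treated paired section.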

## CCCc1c(OCc2ccc(C(=O)O)c(Br)c2)ccc(C(C)=O)c1O
[1]
  Kb: 170 nM
Cavia porcellus [2]
  Protection: 69%
Cavia porcellus [3]
  inhibition at 1 µM: 30%
